{
  "source": "ChEMBL document CHEMBL3351274",
  "about": "“Sensitization of tumor necrosis factor-related apoptosis-inducing ligand (TRAIL)-resistant primary prostate cancer cells by isoegomaketone from Perilla frutescens” (J Nat Prod, 2014)",
  "key": {"[1]": {"test": "Induction of apoptosis in human RC-58T/h/SA#4 cells assessed as cytochrome C level in cytosol at 20 uM after 24 hrs by immunoblotting analysis relative to untreated control", "type": "functional", "summary_of_the_method": "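Cells grown in DMEM/10% FBS at 37 °C, 5% CO2, then treated 24 h with compound (20 μM) with or without TRAIL (100 ng/mL). Whole lysates were used for Bax and Bcl-2. Cytosolic and mitochondrial fractions were prepared with a mitochondria isolation kit for AIF and cytochrome c. Blotting used 10 μg protein/lane, 12% SDS-PAGE, nitrocellulose, overnight primary antibody at 4 °C and ECL detection.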"}, "[2]": {"test": "Induction of apoptosis in human RC-58T/h/SA#4 cells assessed as DR4 expression at 20 uM after 6 hrs by immunoblotting analysis relative to untreated control", "type": "functional"}, "[3]": {"test": "Sensitization of TRAIL-induced apoptosis in human RC-58T/h/SA#4 cells assessed as PARP cleavage at 20 uM after 24 hrs by immunoblotting analysis relative to untreated control", "type": "functional", "summary_of_the_method": "(§1)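 Cells seeded at 5 × 10^4 cells/mL and cultured 24 h, then given 20 μM compound and/or 100 ng/mL TRAIL for 24 h. Whole-cell lysate made in Tris/NaCl/EDTA/NaF/pyrophosphate/PMSF/aprotinin buffer, 30 min on ice, protein measured by BCA. 12% SDS-PAGE at 10 μg/lane, nitrocellulose blot, primary antibodies (caspase-3, -8, -9, Bax, Bcl-2, PARP) overnight at 4 °C, HRP secondary, ECL.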"}, "[4]": {"test": "Sensitization of TRAIL-induced apoptosis in human RC-58T/h/SA#4 cells assessed as PARP cleavage at 20 uM after 24 hrs by immunoblotting analysis in presence of Dr5 Fc chimera relative to untreated control", "type": "functional", "summary_of_the_method": "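Cells pretreated 2 h with 100 ng/mL DR5 Fc chimera, then given 20 μM compound and/or 100 ng/mL TRAIL for 24 h. Total lysates immunoblotted (12% SDS-PAGE, nitrocellulose) for caspase-3, -8, -9 and PARP cleavage, with HRP secondary and ECL detection.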"}, "Homo sapiens [5]": {"species": "Homo sapiens", "test": "Induction of apoptosis in human RC-58T/h/SA#4 cells assessed as p53 expression at 2.5 to 40 uM by immunoblotting analysis relative to untreated control", "type": "functional, cell-based", "conditions": "TDE = time-dependent effect", "summary_of_the_method": "(§2)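 RC-58T/h/SA#4 cells seeded at 5 × 10^4 cells/mL and cultured 24 h, then given compound across a concentration series or at fixed dose over a time course. Lysates were quantified by BCA. 10 μg protein/lane run on 12% SDS-PAGE and transferred to nitrocellulose. Blots probed for p53, CHOP and β-actin with HRP secondary and ECL.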"}, "[6]": {"test": "Induction of apoptosis in human RC-58T/h/SA#4 cells assessed as p53 expression at 2.5 uM after 24 hrs by immunoblotting analysis relative to untreated control", "type": "functional", "summary_of_the_method": "as §2"}, "[7]": {"test": "Induction of apoptosis in human RC-58T/h/SA#4 cells assessed as p53 expression at 5 uM after 24 hrs by immunoblotting analysis relative to untreated control", "type": "functional", "summary_of_the_method": "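RC-58T/h/SA#4 cells (DMEM, 10% FBS, 37 °C, 5% CO2) exposed to the compound over a concentration range or time course. Lysates run on 12% SDS-PAGE at 10 μg protein/lane, transferred to nitrocellulose and blocked with BSA. Blots probed overnight at 4 °C with anti-p53, then HRP secondary antibody, ECL detection; β-actin as loading control.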"}, "[8]": {"test": "Induction of apoptosis in human RC-58T/h/SA#4 cells assessed as p53 expression at 10 uM after 24 hrs by immunoblotting analysis relative to untreated control", "type": "functional", "summary_of_the_method": "as §2"}, "[9]": {"test": "Induction of apoptosis in human RC-58T/h/SA#4 cells assessed as CHOP expression at 2.5 uM after 24 hrs by immunoblotting analysis relative to untreated control", "type": "functional", "summary_of_the_method": "as §2"}, "[10]": {"test": "Induction of apoptosis in human RC-58T/h/SA#4 cells assessed as CHOP expression at 40 uM after 24 hrs by immunoblotting analysis relative to untreated control", "type": "functional", "summary_of_the_method": "as §2"}, "[11]": {"test": "Induction of apoptosis in human RC-58T/h/SA#4 cells assessed as p53 expression at 20 uM after 3 hrs by immunoblotting analysis relative to untreated control", "type": "functional", "summary_of_the_method": "as §2"}, "[12]": {"test": "Induction of apoptosis in human RC-58T/h/SA#4 cells assessed as p53 expression at 20 uM after 6 hrs by immunoblotting analysis relative to untreated control", "type": "functional", "summary_of_the_method": "as §2"}, "[13]": {"test": "Induction of apoptosis in human RC-58T/h/SA#4 cells assessed as p53 expression at 20 uM after 12 hrs by immunoblotting analysis relative to untreated control", "type": "functional", "summary_of_the_method": "as §2"}, "[14]": {"test": "Induction of apoptosis in human RC-58T/h/SA#4 cells assessed as CHOP expression at 20 uM after 12 hrs by immunoblotting analysis relative to untreated control", "type": "functional", "summary_of_the_method": "as §2"}, "[15]": {"test": "Induction of apoptosis in human RC-58T/h/SA#4 cells assessed as CHOP expression at 20 uM after 18 hrs by immunoblotting analysis relative to untreated control", "type": "functional", "summary_of_the_method": "as §2"}, "[16]": {"test": "Induction of ROS generation in human RC-58T/h/SA#4 cells at 20 uM after 30 mins by flow cytometry (reference value: 1.9%)", "type": "functional"}, "Homo sapiens [17]": {"species": "Homo sapiens", "test": "Sensitization of TRAIL-induced cytotoxicity against human RC-58T/h/SA#4 cells assessed as cell viability at 5 to 20 uM after 24 hrs by SRB assay", "type": "functional, cell-based", "summary_of_the_method": "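Cells seeded at 5 × 10^4 cells/mL, grown in DMEM with 10% FBS, and given the compound with or without 100 ng/mL TRAIL for 24 h at 37 °C, 5% CO2. RWPE-1 tested at 20 μM. Cells fixed in 12% TCA for 1 h at 4 °C, stained 1 h with 0.4% SRB, washed in 1% acetic acid, dye dissolved in 10 mM Tris and absorbance read. Three experiments, means ± SD.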"}, "Homo sapiens [18]": {"species": "Homo sapiens", "test": "Sensitization of TRAIL-induced apoptosis in human RC-58T/h/SA#4 cells at 20 uM after 24 hrs by annexin-V/propidium iodide staining-based flow cytometry relative to control", "type": "functional, cell-based", "summary_of_the_method": "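RC-58T/h/SA#4 cells seeded at 1 × 10^5 cells/mL in 6-well plates and given 20 μM compound and/or 100 ng/mL TRAIL for 24 h. Cells washed in ice-cold PBS, labelled with annexin V Alexa Fluor 488 for 30 min at 4 °C in the dark, then with PI. Annexin V-positive fraction counted by flow cytometry; three independent experiments, means ± SD, Student's t-test.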"}, "[19]": {"test": "Sensitization of TRAIL-induced apoptosis in human RC-58T/h/SA#4 cells assessed as procaspase-9 activation at 20 uM after 24 hrs by immunoblotting analysis relative to untreated control", "type": "functional", "summary_of_the_method": "as §1"}, "[20]": {"test": "Sensitization of TRAIL-induced apoptosis in human RC-58T/h/SA#4 cells assessed as procaspase-3 activation at 20 uM after 24 hrs by immunoblotting analysis relative to untreated control", "type": "functional", "summary_of_the_method": "as §1"}, "[21]": {"test": "Induction of apoptosis in human RC-58T/h/SA#4 cells assessed as procaspase-3 activation at 20 uM after 24 hrs by immunoblotting analysis relative to untreated control", "type": "functional", "summary_of_the_method": "as §1"}, "Homo sapiens [22]": {"species": "Homo sapiens", "test": "Sensitization of TRAIL-induced apoptosis in human RC-58T/h/SA#4 cells assessed as cell viability at 20 uM after 24 hrs by SRB assay in presence of NAC"}},
  "note": "Activity calls are given as the source filed them. The calls are words filed in the database; no cut-off is given here.",
  "data": [
    {"smiles": "CC(C)/C=C/C(=O)c1ccoc1", "values": [
      {"measurement": "Ratio", "setting": "[1]", "result": 0.9},
      {"measurement": "Ratio", "setting": "[2]", "result": 1.1},
      {"measurement": "Ratio", "setting": "[3]", "result": 0.7},
      {"measurement": "Ratio", "setting": "[4]", "result": 1},
      {"measurement": "Activity", "setting": "Homo sapiens [5]", "result": "tde"},
      {"measurement": "Ratio", "setting": "[6]", "result": 1.2},
      {"measurement": "Ratio", "setting": "[7]", "result": 1.2},
      {"measurement": "Ratio", "setting": "[8]", "result": 2},
      {"measurement": "Ratio", "setting": "[9]", "result": 1.3},
      {"measurement": "Ratio", "setting": "[10]", "result": 2},
      {"measurement": "Ratio", "setting": "[11]", "result": 1},
      {"measurement": "Ratio", "setting": "[12]", "result": 1.1},
      {"measurement": "Ratio", "setting": "[13]", "result": 1.8},
      {"measurement": "Ratio", "setting": "[14]", "result": 1.6},
      {"measurement": "Ratio", "setting": "[15]", "result": 2},
      {"measurement": "Activity", "setting": "[16]", "result": 2.9, "unit": "%"},
      {"measurement": "Activity", "setting": "Homo sapiens [17]", "result": "Active"},
      {"measurement": "Activity", "setting": "Homo sapiens [18]", "result": "Active"},
      {"measurement": "Ratio", "setting": "[19]", "result": 0.5},
      {"measurement": "Ratio", "setting": "[20]", "result": 0.4},
      {"measurement": "Ratio", "setting": "[21]", "result": 1},
      {"measurement": "Activity", "setting": "Homo sapiens [22]", "result": "inactive"}
    ]}
  ]
}
